Measurements taken from ChEMBL document CHEMBL3124866, “Small molecular antibacterial peptoid mimics: the simpler the better!” (J Med Chem, 2014).
In brackets after ≈: the same amount, converted by molar mass. Activity calls are given as the source filed them. No cut-off for these calls is given here. Residues, ends and D or L forms follow the SMILES beside them.

What was measured:
Staphylococcus aureus [1] = assay: Antibacterial activity against drug-sensitive Staphylococcus aureus MTCC 737 assessed as cytoplasmic membrane depolarization at MIC measured up to 12 mins by DiSC3(5) dye-based fluorimetric analysis; type: functional, organism-based
How it was run: (§1)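 Mid-log cells were washed and resuspended at 10^8 cfu/mL in 5 mM glucose, 5 mM HEPES and 100 mM KCl (1:1:1). They were loaded with 2 µM DiSC3(5) for 10 min (S. aureus) or 20 min (P. aeruginosa, E. coli), then stabilized 2 min at room temperature. Compound was added and depolarization read as fluorescence increase (ex 622 nm, em 670 nm) over 10 min.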

[2] = Therapeutic index, ratio of HC50 for human erythrocytes to MIC for drug-sensitive Pseudomonas aeruginosa ATCC 4676; settings: read-out: TI
Staphylococcus aureus [3] = assay: Antibacterial activity against drug-sensitive Staphylococcus aureus MTCC 737 assessed as formation of blebs and holes at 10 X MIC after 2 hrs by field-emission scanning electron microscopic analysis; type: functional, organism-based
How it was run: (§2)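 Cells grown 6 h (E. coli in LB, S. aureus in yeast-dextrose broth) were resuspended at 10^6 cells/mL in nutrient media pH 7.4. They were treated at 10× MIC at 37 °C for 2 h with 250 rpm shaking, beside an untreated control. Cells were pelleted, dehydrated through a 30–100% ethanol series and dried on silicon wafer. S. aureus was sputter-coated; E. coli was imaged uncoated by FESEM.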

Escherichia coli [4] = assay: Antibacterial activity against drug-sensitive Escherichia coli MTCC 443 assessed as merging of dead bacteria with each other at 10 X MIC after 2 hrs by field-emission scanning electron microscopic analysis; type: functional, organism-based; how it was run: as §2
Escherichia coli [5] = assay: Antibacterial activity against drug-sensitive Escherichia coli MTCC 443 assessed as disruption of cell membrane at 10 X MIC after 2 hrs by field-emission scanning electron microscopic analysis; type: functional, organism-based; how it was run: as §2
Staphylococcus aureus [6] = assay: Antibacterial activity against drug-sensitive Staphylococcus aureus MTCC 737 assessed as change in cell membrane morphology at 10 X MIC after 1.5 hrs by SYTO and propidium iodide staining-based fluorescence microscopic analysis; type: functional, organism-based
How it was run: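 Suspension at 10^9 cells/mL was treated at 10× MIC for 1.5 h, beside an untreated control. Cells were pelleted, resuspended in PBS and mixed with a probe mix of 3.0 µM SYTO 9 and 15.0 µM PI. After 15 min in the dark, cells were examined by fluorescence microscopy.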

Escherichia coli [7] = assay: Antibacterial activity against drug-sensitive Escherichia coli MTCC 443 assessed as outer cytoplasmic membrane permeabilization at MIC measured up to 10 mins by N-phenylnaphthylamine dye-based fluorescence assay; type: functional, organism-based
How it was run: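 Mid-log E. coli (6 h, 10^8 cells/mL) were washed and resuspended in 5 mM glucose/5 mM HEPES pH 7.2 with 10 µM NPN. Compound was added in water. Outer membrane uptake of NPN was followed as fluorescence increase (ex 350 nm, em 420 nm) for 10 min.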

Staphylococcus aureus [8] = assay: Antibacterial activity against drug-sensitive Staphylococcus aureus MTCC 737 assessed as inner cytoplasmic membrane permeabilization at MIC measured up to 10 mins by propidium iodide staining-based fluorescence assay; type: functional, organism-based
How it was run: (§3)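 Mid-log S. aureus were harvested, washed and resuspended in 5 mM HEPES/5 mM glucose pH 7.2 containing 15 µM propidium iodide. Compound was added and PI uptake followed as fluorescence increase (ex 535 nm, em 617 nm) for 10 min.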

Escherichia coli [9] = assay: Antibacterial activity against drug-sensitive Escherichia coli MTCC 443 at MIC measured […] by DiSC3(5) dye-based fluorimetric analysis; type: functional, organism-based; how it was run: as §1
[10] = Stability of the compound assessed as trypsin (unknown origin)-mediated drug degradation at 1 mg/ml up to 24 hrs by LC-MS analysis; type: ADME; settings: human
How it was run: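 Compound at 1 mg/mL (solution before mixing) was incubated with trypsin in 0.1 M NH4HCO3 at 37 °C. Aliquots were taken from 0 min to 24 h, diluted with water and analyzed by LC-MS for new products and total ion current. A no-trypsin control was sampled at 0 and 24 h.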

Staphylococcus aureus [11] = assay: Antibacterial activity against drug-sensitive Staphylococcus aureus MTCC 737 preincubated for 3 hrs in 50% human plasma measured after 24 hrs by broth microdilution assay; type: functional; settings: MTCC 737, Plasma
How it was run: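 Plasma was separated by centrifuging fresh human blood. Compound at 1600 µg/mL in 50% plasma was preincubated at 37 °C for 0, 3 or 6 h. Two-fold dilutions were added 1:3 to S. aureus at 10^5 cfu/mL and incubated 37 °C for 24 h. MIC was read by OD as in the broth assay.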

Staphylococcus aureus [12] = assay: Bactericidal activity against drug-sensitive Staphylococcus aureus MTCC 737 at 2 X MIC after 24 hrs by time-kill assay; type: functional, organism-based
How it was run: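 S. aureus at ~1.8×10^6 CFU/mL in fresh media was exposed at MIC and 2× MIC. Samples were taken at 0, 1, 2, 3, 6 and 24 h and serially diluted 10-fold in 0.9% saline. They were plated on yeast-dextrose agar at 37 °C overnight, and colonies were counted as log10 CFU/mL.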

[13] = Retention time of the compound by HPLC analysis; type: physicochemical
[14] = Hemolytic activity in human erythrocytes after 1 hr by spectrophotometric analysis; type: ADME, cell-based, Erythrocyte
How it was run: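 Heparinized fresh human erythrocytes at 5 vol% in PBS pH 7.4 were mixed 3:1 with serially diluted compound and held 1 h at 37 °C. Plates were centrifuged and supernatant A540 read. Hemolysis was scaled between an untreated control and a Triton X-100 (100% lysis) control. HC50 is the mean of at least two independent triplicate experiments.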

Klebsiella pneumoniae = assay: Antibacterial activity against beta-lactam-resistant Klebsiella pneumoniae ATCC 700603 after 24 hrs by broth microdilution assay; type: functional; settings: ATCC 700603, 24 h
How it was run: (§4)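 MIC by broth microdilution. Cultures were grown 6 h to ~10^9 cfu/mL, then diluted to 10^5 cfu/mL. Media: yeast-dextrose broth for MRSA, BHI for VRE, and beef extract/peptone nutrient broth for K. pneumoniae. Compounds were serially diluted in water, 50 µL added to 150 µL cells, and incubated 24 h at 37 °C. OD600 triplicates were sigmoid-fitted; MIC is the point where OD equals the no-bacteria control. Mean ± SEM of ≥2 experiments.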

Enterococcus faecium [15] = assay: Antibacterial activity against vancomycin-resistant Enterococcus faecium ATCC 51559 after 24 hrs by broth microdilution assay; type: functional; settings: ATCC 51559, 24 h; how it was run: as §4
Staphylococcus aureus [16] = assay: Antibacterial activity against methicillin-resistant Staphylococcus aureus ATCC 33591 after 24 hrs by broth microdilution assay; type: functional; settings: ATCC 33591, 24 h; how it was run: as §4
Pseudomonas aeruginosa [17] = assay: Antibacterial activity against drug-sensitive Pseudomonas aeruginosa ATCC 4676 after 24 hrs by broth microdilution assay; type: functional; settings: ATCC 4676, 24 h
How it was run: (§5)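 Bacteria grown 6 h to ~10^9 cfu/mL and diluted to 10^5 cfu/mL in nutrient media. Growth media were LB (E. coli), yeast-dextrose broth (S. aureus, P. aeruginosa) and BHI (E. faecium). Compound was serially diluted in water and added 1:3 to bacteria, then incubated 37 °C for 24 h with OD600 read-out. Triplicate ODs were sigmoid-fitted; MIC was taken where OD matched the no-bacteria control. At least two independent experiments.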

Escherichia coli [18] = assay: Antibacterial activity against drug-sensitive Escherichia coli MTCC 443 after 24 hrs by broth microdilution assay; type: functional; settings: MTCC 443, 24 h; how it was run: as §5
Enterococcus faecium [19] = assay: Antibacterial activity against drug-sensitive Enterococcus faecium ATCC 19634 after 24 hrs by broth microdilution assay; type: functional; settings: ATCC 19634, 24 h; how it was run: as §5
Staphylococcus aureus [20] = assay: Antibacterial activity against drug-sensitive Staphylococcus aureus MTCC 737 after 24 hrs by broth microdilution assay; type: functional; settings: MTCC 737, 24 h; how it was run: as §5
Staphylococcus aureus [21] = assay: Antibacterial activity against drug-sensitive Staphylococcus aureus MTCC 737 assessed as inner cytoplasmic membrane permeabilization at 2 X MIC to 4 X MIC measured up to 10 mins by propidium iodide staining-based fluorescence assay; type: functional, organism-based; how it was run: as §3
Pseudomonas aeruginosa [22] = assay: Antibacterial activity against drug-sensitive Pseudomonas aeruginosa ATCC 4676 at MIC to 2 X MIC measured […] by DiSC3(5) dye-based fluorimetric analysis; type: functional, organism-based; how it was run: as §1
Staphylococcus aureus [23] = assay: Antibacterial activity against drug-sensitive Staphylococcus aureus MTCC 737 assessed as cytoplasmic membrane depolarization at MIC to 4 X MIC measured […] by DiSC3(5) dye-based fluorimetric analysis; type: functional, organism-based; how it was run: as §1
Staphylococcus aureus [24] = assay: Bactericidal activity against methicillin-resistant Staphylococcus aureus ATCC 33591 at 3 X MIC after 6 hrs by time-kill assay; type: functional, organism-based
How it was run: (§6)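 Time-kill: MRSA (~1.8×10^6 CFU/mL in fresh media) exposed at 37 °C to compound at 1×, 3× or 6× MIC. Aliquots taken at 0, 1, 2, 3, 6 and 24 h, 10-fold serially diluted in 0.9% saline, plated on yeast-dextrose agar, incubated overnight at 37 °C. Colonies counted, expressed as log10 CFU/mL.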

Staphylococcus aureus [25] = assay: Bactericidal activity against methicillin-resistant Staphylococcus aureus ATCC 33591 at 6 X MIC after 1 hr by time-kill assay; type: functional; how it was run: as §6
Escherichia coli [26] = assay: Ratio of MSI-78 MIC to compound MIC for Escherichia coli; type: functional
Pseudomonas aeruginosa [27] = assay: Antibacterial activity against Pseudomonas aeruginosa ATCC 27853 after 24 hrs by broth microdilution assay; type: functional; settings: ATCC 27853, 24 h
Escherichia coli [28] = assay: Antibacterial activity against Escherichia coli ATCC 25922 after 24 hrs by broth microdilution assay; type: functional; settings: ATCC 25922, 24 h
Staphylococcus aureus [29] = assay: Antibacterial activity against Staphylococcus aureus ATCC 29213 after 24 hrs by broth microdilution assay; type: functional; settings: ATCC 29213, 24 h
Enterococcus faecium [30] = assay: Antibacterial activity against Enterococcus faecium ATCC 29212 after 24 hrs by broth microdilution assay; settings: ATCC 29212, 24 h

SMILES | selectivity ratio [2] | Activity (Staphylococcus aureus [3]) | Activity (Escherichia coli [4]) | Activity (Escherichia coli [5]) | Activity (Staphylococcus aureus [6]) | Retention_time [13] [min] | HC50 at 1 h [14] [µg/mL] | MIC (Klebsiella pneumoniae) [µg/mL] | MIC (Enterococcus faecium [15]) [µg/mL] | MIC (Staphylococcus aureus [16]) [µg/mL] | MIC (Pseudomonas aeruginosa [17]) [µg/mL] | MIC (Escherichia coli [18]) [µg/mL] | MIC (Enterococcus faecium [19]) [µg/mL] | MIC (Staphylococcus aureus [20]) [µg/mL] | also measured
CCCCCCN(Cc1cccc2ccccc12)C(=O)[C@@H](N)CCCCN.O=C(O)C(F)(F)F.O=C(O)C(F)(F)F | 50 | Active | Active | Active | Active | 11.8 | 508 | 100 | 54 | 65 | 11 | 25 | 34 | 20 | Activity (Staphylococcus aureus [1]): Active; Activity (Escherichia coli [7]): Active; Activity (Staphylococcus aureus [8]): Active; Activity (Escherichia coli [9]): Active; Stability [10]: Stable; MIC (Staphylococcus aureus [11]): 30 µg/mL; Activity (Staphylococcus aureus [12]): Active
CCCCCCN(Cc1c2ccccc2c(Cl)c2ccccc12)C(=O)[C@@H](N)CCCCN.O=C(O)C(F)(F)F.O=C(O)C(F)(F)F | 50 | Active | Active | Active | Active | 13.6 | 82 | 16 | 5.2 | 2.8 | 1.6 | 3.5 | 3.3 | 2.4 | Activity (Staphylococcus aureus [21]): Active; Activity (Pseudomonas aeruginosa [22]): Active; Activity (Staphylococcus aureus [23]): Active; Activity (Staphylococcus aureus [24]): Active; log10CFU/ml (Staphylococcus aureus [25]): 6; Ratio (Escherichia coli [26]): 5
CC[C@H](C)[C@H](NC(=O)CN)C(=O)NCC(=O)N[C@@H](CCCCN)C(=O)N[C@@H](Cc1ccccc1)C(=O)N[C@@H](CC(C)C)C(=O)N[C@@H](CCCCN)C(=O)N[C@@H](CCCCN)C(=O)N[C@@H](C)C(=O)N[C@@H](CCCCN)C(=O)N[C@@H](CCCCN)C(=O)N[C@@H](Cc1ccccc1)C(=O)NCC(=O)N[C@@H](CCCCN)C(=O)N[C@@H](C)C(=O)N[C@@H](Cc1ccccc1)C(=O)N[C@H](C(=O)N[C@@H](CCCCN)C(=O)N[C@H](C(=O)N[C@@H](CC(C)C)C(=O)N[C@@H](CCCCN)C(=O)N[C@@H](CCCCN)C(N)=O)[C@@H](C)CC)C(C)C [PEXIGANAN] (H-GIGKFLKKAKKFGKAFVKILKK-NH2) | – | – | – | – | – | – | – | 8 (≈ 3.23 µM) | 8 (≈ 3.23 µM) | 16 (≈ 6.46 µM) | – | – | – | – | MIC (Pseudomonas aeruginosa [27]): 8 µg/mL (≈ 3.23 µM); MIC (Escherichia coli [28]): 16 µg/mL (≈ 6.46 µM); MIC (Staphylococcus aureus [29]): 8 µg/mL (≈ 3.23 µM); MIC (Enterococcus faecium [30]): 64 µg/mL (≈ 25.8 µM)
